Here are results for 23 compounds from ChEMBL document CHEMBL1156631 (J Med Chem, 2008).

For experiment [1], the target named is T1, Cannabinoid receptor 2 (Homo sapiens, UniProt P34972). The experiment in a line: Agonist activity at human recombinant CB2 receptor expressed in Sf9 cells by GTP-europium binding assay relative to CP-55940. In a few lines: (§1)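 Membranes were from Sf9 insect cells cotransfected with CB1 or CB2 plus Gαi3 (Bmax 1.7 pmol/mL). Compound (0.01 nM–10 µM, 1% DMSO final) was added to buffer with Hepes, BSA, 10 mM MgCl2, 150 mM NaCl, 5 µM GDP, 10 nM GTP-europium, saponin and membranes (CB1 4.5 µg/well, CB2 14 µg/well). Incubation was 45 min at room temperature, then filtration and washing, with fluorescence read at 615 nm. 100% efficacy was set by 3 µM reference agonist.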

In experiment [2] the target is T1, Cannabinoid receptor 2. The experiment in a line: Agonist activity at human recombinant CB2 receptor expressed in Sf9 cells by GTP-europium binding assay. In a few lines: (§2)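 Membranes were from Sf9 insect cells cotransfected with CB1 or CB2 plus Gαi3 (Bmax 1.7 pmol/mL). Compound (0.01 nM–10 µM, 1% DMSO final) was added to buffer with Hepes, BSA, 10 mM MgCl2, 150 mM NaCl, 5 µM GDP, 10 nM GTP-europium, saponin and membranes (CB1 4.5 µg/well, CB2 14 µg/well). 100% efficacy was set by 3 µM reference agonist.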

Experiment [3] addresses T2, Cannabinoid receptor 1 (Homo sapiens, UniProt P21554). The experiment in a line: Agonist activity at human CB1 receptor expressed in Sf9 cells by GTP-europium binding assay. In a few lines:
as §2

Experiment [4] addresses T1, Cannabinoid receptor 2. The experiment in a line: Agonist activity at human recombinant CB2 receptor expressed in CHO-K1 cells assessed as inhibition of forskolin-stimulated intracellular cAMP level relative to CP-55940. The experiment is classed as functional, cell-based. The procedure, abridged:
(§3)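 CHO-K1 cells stably expressing human or rat CB1 or CB2 were used. Compounds were diluted from DMSO into HBSS/HEPES/BSA buffer containing 60 µM forskolin, then combined with 5000 cells/well plus Alexa647 anti-cAMP antibody, 1 h at room temperature. A biotinylated-cAMP detection mix was added for another 1 h. Emission at 665 nm gave concentration-response curves and EC50; Emax is expressed as a percentage of the reference agonist maximum.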

Experiment [5] has as its target T3, Cannabinoid receptor 2 (Rattus norvegicus) (UniProt Q9QZN9).
T3 sequence (whole entry): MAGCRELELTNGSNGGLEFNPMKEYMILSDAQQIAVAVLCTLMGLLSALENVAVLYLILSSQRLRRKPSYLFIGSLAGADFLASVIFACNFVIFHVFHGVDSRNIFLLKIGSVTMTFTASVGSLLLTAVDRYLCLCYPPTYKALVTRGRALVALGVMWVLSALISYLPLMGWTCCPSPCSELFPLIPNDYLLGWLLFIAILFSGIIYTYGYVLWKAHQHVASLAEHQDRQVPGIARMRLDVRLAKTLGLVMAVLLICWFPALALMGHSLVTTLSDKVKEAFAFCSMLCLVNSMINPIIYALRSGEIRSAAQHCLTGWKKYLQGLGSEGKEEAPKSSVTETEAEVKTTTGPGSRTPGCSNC
The experiment in a line: Agonist activity at rat recombinant CB2 receptor expressed in CHO-K1 cells assessed as inhibition of forskolin-stimulated intracellular cAMP level relative to CP-55940. The format is functional, cell-based. The procedure, abridged: as §3

Experiment [6] has as its target T1, Cannabinoid receptor 2. The experiment in a line: Agonist activity at human recombinant CB2 receptor expressed in CHO-K1 cells assessed as inhibition of forskolin-stimulated intracellular cAMP level. The format is functional, cell-based. In a few lines: (§4)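 CHO-K1 cells stably expressing human or rat CB1 or CB2 were used. Compounds were diluted from DMSO into HBSS/HEPES/BSA buffer containing 60 µM forskolin, then combined with 5000 cells/well plus Alexa647 anti-cAMP antibody, 1 h at room temperature. A biotinylated-cAMP detection mix was added for another 1 h.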

Experiment [7] deals with T2, Cannabinoid receptor 1. The experiment in a line: Agonist activity at human recombinant CB1 receptor expressed in CHO-K1 cells assessed as inhibition of forskolin-stimulated intracellular cAMP level. The format is functional, cell-based. In a few lines: as §4
Experiment [8] addresses Cannabinoid receptor 1 (Rattus norvegicus) (UniProt P20272). The experiment in a line: Agonist activity at rat recombinant CB1 receptor expressed in CHO-K1 cells assessed as inhibition of forskolin-stimulated intracellular cAMP level relative to CP-55940. The experiment is classed as functional, cell-based. The procedure, abridged:
as §3

Experiment [9] deals with T2, Cannabinoid receptor 1. The experiment in a line: Agonist activity at human recombinant CB1 receptor expressed in Sf9 cells by GTP-europium binding assay relative to CP-55940. The procedure, abridged:
as §1

Experiment [10] addresses Cannabinoid receptor 1 (Rattus norvegicus, UniProt P20272). The experiment in a line: Agonist activity at rat recombinant CB1 receptor expressed in CHO-K1 cells assessed as inhibition of forskolin-stimulated intracellular cAMP level. The experiment is classed as functional, cell-based. In a few lines:
as §4

Experiment [11] addresses T4, Cannabinoid receptor 2 (Rattus norvegicus, UniProt Q9QZN9).
T4 sequence (Q9QZN9 whole entry): T3 sequence (whole entry)
The experiment in a line: Agonist activity at rat recombinant CB2 receptor expressed in CHO-K1 cells assessed as inhibition of forskolin-stimulated intracellular cAMP level. The experiment is classed as functional, cell-based. The procedure, abridged: as §3

Experiment [12] concerns the target T2, Cannabinoid receptor 1. The experiment in a line: Agonist activity at human recombinant CB1 receptor expressed in CHO-K1 cells assessed as inhibition of forskolin-stimulated intracellular cAMP level relative to CP-55940. The format is functional, cell-based. The procedure, abridged: as §3

T1 sequence (P34972 whole entry): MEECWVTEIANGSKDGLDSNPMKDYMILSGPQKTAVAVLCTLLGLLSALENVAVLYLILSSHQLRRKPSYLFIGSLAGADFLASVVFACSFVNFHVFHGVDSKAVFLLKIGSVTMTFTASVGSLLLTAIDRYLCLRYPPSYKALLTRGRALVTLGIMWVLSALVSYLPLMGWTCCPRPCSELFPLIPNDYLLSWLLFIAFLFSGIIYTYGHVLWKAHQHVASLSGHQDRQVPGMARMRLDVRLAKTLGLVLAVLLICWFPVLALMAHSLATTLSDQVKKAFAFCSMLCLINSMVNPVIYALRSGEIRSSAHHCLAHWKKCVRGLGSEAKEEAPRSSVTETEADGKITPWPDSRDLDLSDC
T2 sequence (P21554 whole entry): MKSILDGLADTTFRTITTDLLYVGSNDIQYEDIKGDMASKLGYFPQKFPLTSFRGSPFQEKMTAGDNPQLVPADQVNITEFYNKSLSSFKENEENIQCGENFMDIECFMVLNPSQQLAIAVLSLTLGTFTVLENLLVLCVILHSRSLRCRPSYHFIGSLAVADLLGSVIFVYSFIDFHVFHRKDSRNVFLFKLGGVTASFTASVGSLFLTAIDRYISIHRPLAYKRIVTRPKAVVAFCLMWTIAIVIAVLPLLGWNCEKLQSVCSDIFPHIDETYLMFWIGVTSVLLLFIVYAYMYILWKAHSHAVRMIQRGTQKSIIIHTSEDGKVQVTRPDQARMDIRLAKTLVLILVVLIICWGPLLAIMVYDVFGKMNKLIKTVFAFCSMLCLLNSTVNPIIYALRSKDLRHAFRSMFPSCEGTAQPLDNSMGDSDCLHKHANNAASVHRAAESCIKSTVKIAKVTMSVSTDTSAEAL
Sequence of Cannabinoid receptor 1 (Rattus norvegicus, UniProt P20272) (P20272 whole entry): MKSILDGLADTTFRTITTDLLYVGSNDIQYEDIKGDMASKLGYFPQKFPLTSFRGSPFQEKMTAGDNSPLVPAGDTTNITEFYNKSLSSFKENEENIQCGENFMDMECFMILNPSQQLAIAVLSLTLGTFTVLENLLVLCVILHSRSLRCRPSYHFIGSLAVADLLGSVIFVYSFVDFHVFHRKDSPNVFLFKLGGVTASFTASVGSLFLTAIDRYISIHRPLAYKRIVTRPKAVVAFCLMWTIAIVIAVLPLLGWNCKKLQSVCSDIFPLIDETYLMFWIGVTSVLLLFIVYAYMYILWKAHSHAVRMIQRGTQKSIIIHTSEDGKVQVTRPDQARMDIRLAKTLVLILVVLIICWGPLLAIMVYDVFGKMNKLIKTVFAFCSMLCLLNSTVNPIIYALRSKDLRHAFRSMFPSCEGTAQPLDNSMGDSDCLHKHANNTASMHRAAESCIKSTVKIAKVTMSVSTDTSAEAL
Sequence of Cannabinoid receptor 1 (Rattus norvegicus) (P20272 whole entry): as above

On to `CCn1c2ccccc2c2cc(NC(=O)CCc3nc(-c4ccccc4C(C)C)no3)ccc21`, for which the maximum response (Emax) in experiment [1] is 88%. The results for the half-maximal effective concentration (EC50) in experiment [2] and in [3] were 670 nM and over 10000 nM, respectively.
Take `CC(C)(C)c1cc(NC(=O)CCc2nc(-c3ccc(F)cc3Cl)no2)no1`: the Emax in [4] was determined as 96%; in experiment [5], 100%; in experiment [1], 120%; in [8], 110%; in [9], 103%; in experiment [12], 48%. The EC50 in [2] was 0.2 nM; in experiment [6] it was 0.7 nM; in experiment [3], 1600 nM; in experiment [7], over 1000 nM; in experiment [10], 170 nM; in experiment [11], 0.4 nM.
As for `CCn1c2ccccc2c2cc(NC(=O)CCc3nc(C4CCOCC4)no3)ccc21`, the maximum response (Emax) in experiment [4] came to 98%; in experiment [5], 100%; in experiment [1], 94%; in [8] it was 110%; in experiment [12], 23%. The EC50 in [2] was 42 nM; in experiment [6], 2.4 nM; in [3], over 10000 nM; in [7] it was over 1000 nM; in [10], 150 nM; in [11] it was 0.38 nM.
In the case of `CC(C)(C)c1ncc(NC(=O)CCc2nc(-c3ccc(F)cc3Cl)no2)cn1`, the Emax in [4] is 97%; in [5], 99%; in experiment [1], 91%; in experiment [8], 67%. Further, the concentration giving a half-maximal response (EC50) in experiment [2] is 5.4 nM; in experiment [6], 2.9 nM; in experiment [3] it was over 10000 nM; in experiment [7], over 1000 nM; in [10], 570 nM; in [11] it was 1.3 nM.
As for `CCn1c2ccccc2c2cc(NC(=O)CCn3cc(-c4ccccc4F)nn3)ccc21`, the Emax in experiment [1] is 15%. In addition, the 50% effective concentration (EC50) was 470 nM in experiment [2] and over 10000 nM in experiment [3].
In the same order, the values of `CCn1c2ccccc2c2cc(NC(=O)CCc3cc(-c4ccccc4F)no3)ccc21` are 64%, 270 nM and over 10000 nM.
In the same order, the values of `CCn1c2ccccc2c2cc(NC(=O)CCc3nc(-c4ccccc4Cl)no3)ccc21` are 100%, 6 nM and over 10000 nM.
For the compound `N#Cc1cc(NCCCc2nc(-c3ccc(F)cc3Cl)no2)cnc1OCC(F)(F)F`, the maximal effect (Emax) in [4] worked out at 87%; in experiment [5] it was 85%; in [1], 110%; in [9] it was 24%. In addition, the concentration for a half-maximal effect (EC50) in experiment [2] is 31 nM; in experiment [6], 360 nM; in [3] it was 1300 nM; in [7] it was over 1000 nM; in experiment [10], over 1000 nM; in [11], 130 nM.
Regarding `CCn1c2ccccc2c2cc(NC(=O)CCc3nc(-c4ccc(F)cc4C)no3)ccc21`, the maximum response (Emax) in [4] came to 100%; in experiment [5], 110%; in experiment [1] it was 120%; in experiment [8] it was 81%; in experiment [9], 24%. For the same compound, the EC50 was 0.089 nM in experiment [2]; 0.47 nM in experiment [6]; 1400 nM in [3]; over 1000 nM in experiment [7]; 280 nM in [10]; 0.27 nM in experiment [11].
Turning to `CCn1c2ccccc2c2cc(NC(=O)CCc3nc(-c4ccccc4)no3)ccc21`, in experiment [1], the Emax is 100%. Also, in experiment [2], the half-maximal effective concentration (EC50) was 150 nM.
Regarding `CCn1c2ccccc2c2cc(NC(=O)CCn3nnc(-c4ccccc4F)n3)ccc21`, the Emax stood at 88% in [4], 90% in experiment [5] and 93% in experiment [1]. For the same compound, the concentration for a half-maximal effect (EC50) in [2] is 200 nM; in experiment [6], 690 nM; in experiment [3], over 10000 nM; in experiment [7], over 1000 nM; in experiment [10], over 1000 nM; in experiment [11], 97 nM.
Regarding `CCn1c2ccccc2c2cc(NC(=O)CCc3nc(-c4ccccc4F)co3)ccc21`, the maximum response (Emax) in experiment [1] stood at 46%. For the same compound, the concentration giving a half-maximal response (EC50) in [2] was 2000 nM; in experiment [3] it was over 10000 nM.
On to `CC(C)(C)c1cc(NCCCc2nc(-c3ccc(F)cc3Cl)no2)no1`, for which the Emax amounted to 90% in [4], 82% in experiment [5], 110% in [1] and 33% in experiment [9]. Moreover, the half-maximal effective concentration (EC50) in experiment [2] was 27 nM; in experiment [6], 130 nM; in experiment [3] it was 670 nM; in experiment [7], over 1000 nM; in [10], over 1000 nM; in experiment [11], 190 nM.
Take `CCn1c2ccccc2c2cc(NC(=O)CCc3cc(-c4ccccc4F)n(C)n3)ccc21`: the concentration for a half-maximal effect (EC50) in experiment [2] and in [3] was over 10000 nM each time.
For the compound `O=C(CCc1nc(-c2ccc(F)cc2Cl)no1)Nc1ccc(C(F)(F)F)c(Cl)c1`, the maximal response (Emax) in experiment [4] stood at 97%; in experiment [5], 100%; in experiment [1], 120%. Moreover, the EC50 is 62 nM in experiment [2]; 25 nM in experiment [6]; over 10000 nM in [3]; over 1000 nM in experiment [7]; over 1000 nM in [10]; 79 nM in experiment [11].
With `O=C(CCc1nc(-c2ccc(F)cc2Cl)no1)Nc1ccc(C(F)(F)F)nc1`, the Emax in experiment [4] turned out to be 96%; in experiment [5], 95%; in experiment [1] it was 120%; in experiment [9], 17%. Also, the concentration for a half-maximal effect (EC50) in experiment [2] was 97 nM; in [6], 78 nM; in experiment [3], 2800 nM; in experiment [7] it was over 1000 nM; in [10], over 1000 nM; in experiment [11] it was 73 nM.
As to `CC(C)c1ccc(NC(=O)CCc2nc(-c3ccc(F)cc3Cl)no2)cc1`, the figures for the maximal response (Emax) in experiment [1] and in experiment [9] were 130% and 23%, respectively. Also, the concentration for a half-maximal effect (EC50) came to 10 nM in experiment [2] and 2000 nM in experiment [3].
For `CCn1c2ccccc2c2cc(NC(=O)CCc3noc(-c4ccccc4F)n3)ccc21`, the maximal response (Emax) in experiment [1] came to 76%. Also, the results for the EC50 in [2] and in [3] were 190 nM and over 10000 nM, respectively.
With `CCn1c2ccccc2c2cc(NC(=O)CCc3cc(-c4ccccc4F)[nH]n3)ccc21`, the EC50 in experiment [2] and in [3] was over 10000 nM each time.
Take `CCCCCCC(C)(C)c1ccc([C@@H]2C[C@H](O)CC[C@H]2CCCO)c(O)c1` [CP-55940]: the EC50 in [11] stood at 0.34 nM.
In the case of `CCn1c2ccccc2c2cc(NC(=O)CCc3nc(-c4ccncc4C#N)no3)ccc21`, the maximum response (Emax) worked out at 100% in experiment [4], 110% in experiment [5] and 110% in experiment [1]. For the same compound, the half-maximal effective concentration (EC50) in [2] was 3.8 nM; in [6], over 2.6 nM; in experiment [3], over 10000 nM; in experiment [7], over 1000 nM; in experiment [10] it was over 1000 nM; in [11], 1.3 nM.
Take `CCn1c2ccccc2c2cc(NC(=O)CCc3nc(-c4cccc(Cl)c4)no3)ccc21`: the maximal effect (Emax) in experiment [1] was 87%. In addition, the 50% effective concentration (EC50) in experiment [2] was 410 nM; in [3], over 10000 nM.
As to `O=C(CCc1nc(-c2ccc(F)cc2Cl)no1)Nc1ccc(C(F)(F)F)cc1`, the maximal response (Emax) in [4] is 94%; in experiment [5], 90%; in [1] it was 120%. The EC50 is 75 nM in experiment [2]; 38 nM in experiment [6]; over 10000 nM in experiment [3]; over 1000 nM in [7]; over 1000 nM in experiment [10]; 58 nM in [11].
